This note sets out measurements from the RNAGym collection of RNA variant scans (doi:10.1038/nmeth.2970).

First the molecules themselves.
B1: NELF-E aptamer (parent)
chain: CCCAACGACUGCCGAGCGAGAUUACGCUUGAGCGCCCCACUGAGGAUGCCCACGGGCGAUUGGGGCACGG

Variants of B1 are the subject of the data set. As to the kind of experiment: HiTS-RAP. The note with it: with NELF-E (Drosophila). A digest of the protocol:
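Kd came from weighted Hill fits to the first binding curve, with intensities normalised to sequencing intensity and averaged per sequence, keeping only fits whose variance was below 1,000,000. That curve was imaged on an Illumina GAIIx flowcell, where sequenced aptamer DNA templates with a T7 promoter and ter site had been transcribed in situ by T7 RNA polymerase and halted by GST-Tus (30 minutes, 37°C). Before each image, clusters equilibrated for 30 minutes at room temperature with NELF-E-mOrange at 0.064 to 1000 nM in HEPES binding buffer.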
The Kd is the equilibrium constant for the complex coming apart. For the variant CCCAACGACUGCCGAGCGGGAUUGCGCUUGAGCGCCCCACUGAGGAUGCCCACGGGCGAUUGGGGCACGG, the Kd came to 6.18 nM. The result for CCCAACGACUGCCGAGCGGGAUUACGCUUGAGCGCCCCACUGAGGAUGCCCACAGGCGAUUGGGGCACGG reads 15.1 nM; that for CCCAACGACUGCCGAGUGAGAUGACGCUUGAGCGCCCCACUGAGGAUGCCCACGGGCGAUUGGGGCACGG, 4.95 nM; that for CCCAACGACUGCCGAGUGAGAUUACGCUUGAGCGCCCCACUGGGGAUGCCCACGGGCGAUUGGGGCACGG, 20.5 nM.

As to CCCAACGACUGCCGAGCGGGAUUACACUUGAGCGCCCCACUGAGGAUGCCCACGGGCGAUUGGGGCACGG, the Kd is 4.12 nM. As to CCCAACGACUGCCGAGCUAGAUUACGCUUGAGCGCCCCACUGAGGAUGCCCACGGGCGAUUGGGGCACGG, the Kd is 5.57 nM. Under CCCAACGACUGCCGAGCCAGAUUACGCUUGAGCGCCCCACUGAGGAUGCCCACGGGCGAUUGGGGCACGG stands 6.13 nM; under CCCAACGACUGCCGAGCAAGAUUACGCUUGAGCGCCCCACUGAGGAUGCCCACGGGCGAUUGGGGCACGG, 4.61 nM. The result for CCCAACGACUGCCGAGCAAUAUUACGCUUGAGCGCCCCACUGAGGAUGCCCACGGGCGAUUGGGGCACGG reads 8.6 nM. In the case of CCCAACGACUGCCGAGCGGGAUUACGCUUGAGCGUCCCACUGAGGAUGCCCACGGGCGAUUGGGGCACGG, the equilibrium dissociation constant (Kd) was found to be 7.42 nM. The result for CCCAACGACUGCCGAGCGGGAUUACGCUUGUGCGCCCCACUGAGGAUGCCCACGGGCGAUUGGGGCACGG reads 5.3 nM; that for CCCAACGACUGCCGAGCGGGAUUACGCUUGGGCGCCCCACUGAGGAUGCCCACGGGCGAUUGGGGCACGG, 6.72 nM; that for CCCAACGACUGCCGAGCGGGAUUACGCUCGAGCGCCCCACUGAGGAUGCCCACGGGCGAUUGGGGCACGG, 6.11 nM. Consider CCCAACGACUGCCGAGCGGGAUUACGCUAGAGCGCCCCACUGAGGAUGCCCACGGGCGAUUGGGGCACGG, for which the Kd is 3.96 nM.

As for CCCAACGACUGCCGAGCGGGAUUACGCUGGAGCGCCCCACUGAGGAUGCCCACGGGCGAUUGGGGCACGG, the Kd turned out to be 5.87 nM.

Turning to CCCAACGACUGCCGAGUGAGAUUACGCUGGAGCGCCCCACUGAGGAUGCCCACGGGCGAUUGGGGCACGG, the Kd stood at 5.35 nM.

CCCAACGACUGCCGAGCUGGAUUACGCUUGAGCGCCCCACUGAGGAUGCCCACGGGCGAUUGGGGCACGG: the Kd turned out to be 6.31 nM.

With CCCAACGACUGCCGAGCGGGAUUACGCUUGAGCGCCCCGCUGAGGAUGCCCACGGGCGAUUGGGGCACGG, the Kd stood at 9.35 nM. With CCCAACGACUGCCGAGCGGGAUUACGCUUGAGCGCCCCUCUGAGGAUGCCCACGGGCGAUUGGGGCACGG, the equilibrium dissociation constant (Kd) is 31.1 nM.

Turning to CCCAACGACUGCCGAGCGGGAUUACGCCUGAGCGCCCCACUGAGGAUGCCCACGGGCGAUUGGGGCACGG, the Kd worked out at 9.82 nM. Under CCCAACGACUGCCGAGCGGGAUUACGCUUGAGCACCCCACUGAGGAUGCCCACGGGCGAUUGGGGCACGG stands 6.47 nM; under CCCAACGACUGCCGAGCGGGAUUACGCUUGAGCGCCCCACUGAGGAUGCCCACGGGCGGUUGGGGCACGG, 36.8 nM; under CCCAACGACUGCCGAGCUAGAUUGCGCUUGAGCGCCCCACUGAGGAUGCCCACGGGCGAUUGGGGCACGG, 5.98 nM.

Turning to CCCAACGACUGCCGAGCAAGAUUACGCUUGAGCGCCCCACGGAGGAUGCCCACGGGCGAUUGGGGCACGG, the Kd was found to be 4.87 nM. Under CCCAACGACUGCCGAGUGAGAUUACGCUUGAGCGCCCCACUGAGGAUGCCCACAGGCGAUUGGGGCACGG stands 11.6 nM; under CCCAACGACUGCCGAGCGGGAUUACGCUUGAGCGCCCCACUGAGGAGGCCCACGGGCGAUUGGGGCACGG, 7.16 nM.

CCCAACGACUGCCGAGCUAGAUGACGCUUGAGCGCCCCACUGAGGAUGCCCACGGGCGAUUGGGGCACGG: the Kd stood at 6.43 nM. As for CCCAACGACUGCCGAGCGGGAUUACGCUUGAGCGCCCCACUGGGGAUGCCCACGGGCGAUUGGGGCACGG, the Kd came out at 8.78 nM. The result for CCCAACGACUGCCGAGCAAGAUUACACUUGAGCGCCCCACUGAGGAUGCCCACGGGCGAUUGGGGCACGG reads 6.84 nM.

As for CCCAACGACUGCCGAGCAAGAGUACGCUUGAGCGCCCCACUGAGGAUGCCCACGGGCGAUUGGGGCACGG, the Kd turned out to be 6 nM. The result for CCCAACGACUGCCGAGCUAGAGUACGCUUGAGCGCCCCACUGAGGAUGCCCACGGGCGAUUGGGGCACGG reads 6.85 nM; that for CCCAACGACUGCCGAGCAGGAUUACGCUUGAGCGCCCCACUGAGGAUGCCCACGGGCGAUUGGGGCACGG, 5.36 nM. The result for CCCAACGACUGCCGAGCACGAUUACGCUUGAGCGCCCCACUGAGGAUGCCCACGGGCGAUUGGGGCACGG reads 6.3 nM. For the variant CCCAACGACUGCCGAGCGGGAGUACGCUUGAGCGCCCCACUGAGGAUGCCCACGGGCGAUUGGGGCACGG, the Kd came out at 5.7 nM.

In the case of CCCAACGACUGCCGAGCGGGACUACGCUUGAGCGCCCCACUGAGGAUGCCCACGGGCGAUUGGGGCACGG, the Kd worked out at 4.25 nM. For CCCAACGACUGCCGAGCGGGAUUACGCUUGAGCGCCCCACUGAGGAUGCCCUCGGGCGAUUGGGGCACGG, the Kd amounted to 19.5 nM.

As to CCCAACGACUGCCGAGCGGGAUUACGCUUGAGCGCCCCACUGAGGAUGCCCGCGGGCGAUUGGGGCACGG, the Kd was 5.06 nM. The result for CCCAACGACUGCCGAGGGAGAUUACGCUUGAGCGCCCCACUGAGGAGGCCCACGGGCGAUUGGGGCACGG reads 4.63 nM. The result for CCCAACGACUGCCGAGCGGGAUUACGCUUGAGUGCCCCACUGAGGAUGCCCACGGGCGAUUGGGGCACGG reads 7.36 nM.
